Assay outcomes from PubChem BioAssay.
Rows were chosen to be rich in hits. Some 2.7% of all compounds tested hit in one or more screens of this group.
CTSL1 counter: cathepsin L1 inhibition, PFM18AAP counter-screen. inhibition, % at 5.96 µM. hit rate 0.49% among 300,000. recombinant F. hepatica cathepsin L1, Z-Leu-Arg-MCA fluorescence;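 active means inhibition above the mean of all tested compounds plus 3 SD, set per screening campaign, cut at about 17% in these data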;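 further: 0% = plate median of test compound wells and 100% = 1 µM Z-Phe-Ala-diazomethylketone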
IMP-1 inhibitor: inhibitors of Pseudomonas aeruginosa IMP-1 metallo-beta-lactamase; hit rate 0.45% among 290,000; inhibition, % at 5.6 µM; purified IMP-1, nitrocefin hydrolysis, epi-absorbance fluorescence;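 active means inhibition above the mean plus 3 SD of all compounds in the same screening run, cut at about 4.5% in these data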;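 further: 0% = IMP-1 with DMSO and 100% = DMSO wells lacking enzyme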
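Assay system: purified recombinant IMP-1 beta-lactamase. Input: IMP-1 0.2 nM before substrate addition. Buffer or medium: Zinc- and detergent-supplemented HEPES buffer, pH 7.1. Schedule: 25 °C, 15 min preincubation, 25 min reaction. Signal: Epi-absorbance fluorescence, 480 nm excitation, 530 nm emission. Evaluation: percent inhibition from optical density relative to buffer-blank wells.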
VIM-2 inh: inhibitors of Pseudomonas aeruginosa VIM-2 metallo-beta-lactamase; hit rate 0.89% among 290,000; inhibition, % at 5.6 µM; AID 1527; purified VIM-2, nitrocefin hydrolysis, epi-absorbance fluorescence;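 active means inhibition above the mean of all tested compounds plus 3 SD, cutoff set per screening run, cut at about 7.5% in these data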;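 further: red hydrolysis product quenches plate fluorescence so inhibitors raise well fluorescence; 0% = enzyme with DMSO and 100% = DMSO without enzyme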
PfM18AAP inh: blocks P. falciparum M18 aspartyl aminopeptidase. recombinant PfM18AAP, H-Glu-NHMec fluorogenic cleavage. inhibition, % at 7.35 µM. hit rate 1.2% among 290,000;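 active means inhibition above the campaign mean inhibition over all tested compounds plus 3 SD, cut at about 28% in these data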;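 further: 0% = plate median of test compound wells and 100% = 2 mM ZnCl2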
An asterisk follows results filed as active; . = no result shown.

SMILES	CTSL1 counter	IMP-1 inhibitor	VIM-2 inh	PfM18AAP inh
C#CCCOC(=O)Nc1ccccc1	1.2	-1.8	-1.1	-2.0
COc1ccc([N+](=O)[O-])cc1NC(=O)CSc1nc(C)cc(C)n1	-2.7	-1.8	-1.3	30.3*
O=C(Nc1ccc(Cl)cc1C(=O)Nc1ccncc1)c1ccco1	-0.3	-2.6	8.2*	2.3
Cc1ccc(CNC(=O)CSc2nc(C)cc(C)c2C#N)cc1	17.0*	-2.1	-4.4	-1.5
Cc1ccc(/C=N\NC(=O)Cn2c(C)nc3ccccc32)o1	1.4	-3.3	-5.1	-1.3
CCC1(C)Cc2c(sc3nc(SC)[nH]c(=S)c23)CO1 (stereo not given)	2.3	-3.9	8.1*	-1.0
COc1cc(S(=O)(=O)NCC2CCCO2)c(OC)cc1Cl (stereo not given)	-2.1	-4.4	-3.6	4.1
COc1ccc2nc(NNC(=O)C3COc4ccccc4O3)sc2c1 (stereo not given)	-5.8	0.2	-4.4	30.6*
O=c1c2ccccc2nc(N/N=C/c2c(O)ccc3ccccc23)n1O	1.1	-3.5	-2.6	30.4*
CC(C)C(NC(=O)c1ccco1)C(=O)NCC(c1ccco1)N1CCCCC1 (stereo not given)	78.5*	-0.2	0.2	0.0
NC(=S)N/N=C/c1cc([N+](=O)[O-])ccc1OCCOc1ccccc1	81.0*	-3.1	-4.8	-1.5
O=C(c1cc(-c2ccc(Br)cc2)on1)N1CCc2ccccc2C1	1.2	0.1	3.4	-0.5
Cc1ccc(C(=O)Nc2cccc(N(C)S(C)(=O)=O)c2)cc1S(=O)(=O)Nc1ccccc1	19.5*	-2.9	-1.5	2.3
Clc1ccc(-c2nnc(COc3ncnc4sccc34)o2)cc1	3.1	-3.3	-4.1	3.9
O=C(COC(=O)CNC(=O)C1CCCCC1)Nc1ccc(Cl)cn1	28.7*	-2.8	0.1	-3.4
Cc1ccc(C)c2[nH]c(=O)c(CN(Cc3ccco3)C(=S)NCC3CCCO3)cc12 (stereo not given)	2.3	-1.4	2.2	-6.4
Cc1ccc(C)c(S(=O)(=O)N2CCN(C(=O)CSc3ccccc3F)CC2)c1	-0.8	-5.8	-1.9	-0.5
Cc1cc(C)nc(NC(=O)c2ccc([N+](=O)[O-])c(C)c2)n1	-6.8	-4.7	0.5	1.6
Cc1c(O)ccc2c3c(c(=O)oc12)CCCC3	4.3	-5.2	10.1*	14.9
CC(C)OC(=O)C(C(=O)C(F)(F)F)c1cc(NS(=O)(=O)c2ccc3ccccc3c2)c2ccccc2c1O (stereo not given)	-0.5	9.1*	2.6	4.7
CCCn1c(=O)c2ccccc2n2c(SCCNCCO)nnc12	5.7	-3.4	11.2*	-4.1
Nc1ccccc1C(=O)NNC(=O)C(=O)/C=C(\O)c1ccccc1	-2.7	-1.6	-3.0	4.8
COc1ccc(S(=O)(=O)NCC2CCCO2)c(Cl)c1Cl (stereo not given)	-5.7	9.2*	-1.1	-11.0
CCOC(=O)C1CCCN(c2nc(C)nc3c2oc2ccccc23)C1 (stereo not given)	2.1	-2.2	10.4*	-3.9
COc1ccc(N=Cc2nc(-c3ccccc3)oc2OC(C)=O)cc1	20.5*	-1.3	-0.8	4.0
SMILES	CTSL1 counter	IMP-1 inhibitor	VIM-2 inh	PfM18AAP inh
CC1(C)Cc2c(sc3c4nnnn4c4nnnn4c23)CO1	.	-3.1	-2.6	0.6
Cc1ccc2cc(CCNC(=O)CCCc3ccccc3)c(=O)[nH]c2c1C	1.7	-2.4	-3.3	4.1
COc1ccc([N+](=O)[O-])cc1NC(=O)c1ccc(Br)s1	17.7*	-3.3	-1.2	3.1
COc1cccc(N2CC(C(=O)Nc3nnc(SCCN4CCOCC4)s3)CC2=O)c1 (stereo not given)	-6.5	-1.0	-2.0	7.3
Cc1ccc(Nc2nc(-c3cccnc3)nc3ccccc23)cc1	4.4	-3.0	-0.8	4.2
CC1CCCC(NC(=O)NC(=O)CCl)C1C (stereo not given)	24.4*	0.4	2.0	-10.1
COc1ccc2cc(C)c3nnc(SCc4cccnc4)n3c2c1	0.7	-1.8	8.9*	-1.0
Cn1c(=O)c2cc(NC(=O)c3ccccc3Cl)c(=O)oc2n(C)c1=O	27.0*	-1.9	-2.2	2.4
C/C(=C\C=C\c1ccccc1)C(=O)c1c(C)cc(C)[nH]c1=O	22.2*	-2.1	-3.2	-1.9
COc1nc(-c2ccccc2)cc(-c2ccc(OC)c(OC)c2)n1	-0.4	-1.6	-0.8	-1.4
CCOc1cc2c(C#N)c(N3CCNCC3)nc(N)c2c(N)n1	4.8	-1.9	8.7*	7.5
CC1(C)Cc2c(c(N3CCCC3)nc3sc(C(=O)Nc4ccccc4)c(N)c23)CO1	4.8	-2.0	-2.3	22.6
Oc1cc2c(cc1O)C1c3ccc(O)c(O)c3OCC1(O)C2 (stereo not given)	-5.5	-4.0	-4.4	79.5*
CCOC(=O)c1cc(-c2ccncc2)nc2c1c(C)nn2C	4.8	-0.4	8.2*	-5.2
CCOc1cc(-c2nc3ccccn3c2NCC2CCCO2)ccc1O (stereo not given)	-1.2	2.0	0.6	30.2*
CC(=O)N1N=C(c2ccco2)CC1c1cc2ccc(C)cc2nc1Cl (stereo not given)	1.4	-2.6	-0.9	2.8
Cc1cc(C(=O)Nc2ncn[nH]2)ccc1[N+](=O)[O-]	1.0	-5.4	-2.9	29.6*
Clc1ccc(/C=N/N2CCCCC2)cc1	0.2	-3.1	-1.8	-2.3
CCn1c(C(=O)O)c(CC(=O)Nc2cccc(C(F)(F)F)c2)c2ccccc21	-2.2	-2.9	-1.4	2.2
N#Cc1c(/N=C/c2ccc(Br)s2)sc2c1CCC2	.	-3.0	-2.3	-2.5
CCOc1ccc(N/C(=C(/C(Cl)=C(Cl)Cl)[N+](=O)[O-])n2cncn2)cc1	0.3	-0.5	-0.4	78.1*
CCOC(=O)c1c(NC(=O)COC(=O)c2cnc(C)cn2)sc(C(=O)N(C)C)c1C	4.0	.	.	.
COc1cc(CNCc2ccc(C)cc2)cc(OC)c1OC	-2.2	-2.4	-2.0	-4.6
CCOc1ccccc1NC(=O)c1oc2ccccc2c1NC(=O)C1CCCO1 (stereo not given)	18.1*	-1.4	-2.5	8.6
O=S(=O)(Nc1nc2ccccc2[nH]1)c1ccc2ccccc2c1	-0.5	-2.5	-6.8	-5.6
SMILES	CTSL1 counter	IMP-1 inhibitor	VIM-2 inh	PfM18AAP inh
COc1ccc(-c2nc(N)n(C(=O)c3ccccc3)n2)cc1	.	-3.0	-2.4	-1.7
COc1cc(OC)cc(C(=O)NCC(=O)OCC(=O)c2cc(OC)ccc2OC)c1	-17.9	-2.8	-2.8	6.6
CN1CCN(S(=O)(=O)c2ccc(Oc3ccc(F)c(Cl)c3)nc2)CC1	-1.4	-1.4	-1.2	-5.8
NC(=O)c1ccccc1N/C=C/C(=O)c1ccc(F)cc1	.	1.3	1.0	-7.7
CCC(=O)N(CCC(c1ccco1)C(C)C)Cc1ccccc1 (stereo not given)	29.7*	-0.6	0.2	2.0
COCCN=C1NN=C(c2ccc(NC(C)=O)cc2)CS1	-1.4	-1.4	-2.3	28.4*
O=C(CCl)Nc1cc2[nH]c(=O)[nH]c2cc1Br	24.6*	-2.2	-1.2	-4.0
O=C1C2CC=C(Cl)CC2C(=O)N1CCCCCCN1C(=O)C2CC=C(Cl)CC2C1=O (stereo not given)	41.8*	-1.4	-2.6	6.3
CN(C)c1ccc(/C=N/Nc2nncc3ccccc23)cc1	4.8	-0.7	3.5	-13.3
COC(=O)CCC/C=C1/SCC(NC(=O)c2ccccc2)C1NC(C)=O (stereo not given)	3.2	-3.8	-1.0	-2.6
